From ChEMBL document CHEMBL1125251, “4'-Hydroxy-3-methoxyflavones with potent antipicornavirus activity” (J Med Chem, 1991)
Values after ≈ are worked out from the molar mass of the structure shown.

How the values were obtained:
Human rhinovirus sp. [1] = test: Cytotoxic dose at which 50% growth of normal cells is inhibited against rhino virus infection.; type: functional
Outline: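 Human skin fibroblasts, 10⁶ cells per flask, given serial 2-fold dilutions in quadruplicate in M-199 with 6% newborn calf serum and held 6 days at 37 °C. Cells were trypsinized, counted in a chamber and reseeded with compound over five repeat cycles. CyD50 = lowest concentration at least doubling cell generation time relative to untreated control.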

[2] = Therapeutic Index measured as the ratio of CyD50 (rhino) / ED99 (rhino) values.; details: read-out: Therapeutic index 99
Outline: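 TI99 = CyD50/ED99 for rhinovirus 15. ED99 came from end-point titration in human skin fibroblasts at 33 °C over 7 days. CyD50 came from fibroblast growth: 10⁶ cells were given serial 2-fold compound dilutions in quadruplicate for 6 days at 37 °C, then counted and reseeded, repeated five times. Generation time was calculated per concentration.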

Enterovirus C [3] = test: Minimum drug concentration at which 99% of the polio virus is inhibited; type: functional
Outline: (§1)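 Poliovirus type 1 Brunhilde 1A/S3 in Vero monolayers. Serial 10-fold virus dilutions adsorbed 1 h at 37 °C, then serial 2-fold compound dilutions were added. Incubated at 37 °C and scored for CPE by light microscopy, with a 3-day readout. Titer reduction is control/treated TCD50/mL. ED99 is the minimum concentration inhibiting 99% of virus. Virus, cell and compound controls were included.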

Human rhinovirus sp. [4] = test: Minimum drug concentration at which 99% of the rhino virus is inhibited.; type: functional
Outline: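 End-point titration with rhinovirus type 15 on human skin fibroblast monolayers. Cells were infected with serial 10-fold virus dilutions and allowed 1 h adsorption at 37 °C. Serial 2-fold compound dilutions were then added and plates incubated at 33 °C. CPE was read daily by light microscopy for at least 1 week, titres as TCD50/mL. ED99 = minimum concentration inhibiting 99% of virus.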

Enterovirus C [5] = test: Minimal dose which produces titer reduction at 10 ug/mL (mD RF10e3); type: functional
[6] = Therapeutic Index measured as the ratio of CyD50(polio) / ED99(polio) values; type: organism-based; details: enterovirus c; read-out: Therapeutic index 99
Outline: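 TI99 = CyD50/ED99 for poliovirus. ED99 came from end-point titration in Vero cells at 37 °C over 3 days. CyD50 came from Vero cell growth: 10⁶ cells were given serial 2-fold compound dilutions in quadruplicate for 6 days at 37 °C, then trypsinized, counted and reseeded, repeated five times. Generation time was calculated per concentration.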

Enterovirus C [7] = test: Maximal non-toxic dose (MNTD) that shows antiviral activity.; type: functional
Outline: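 End-point titration. Poliovirus type 1 Brunhilde was run in Vero cells at 37 °C with a 3-day read. Rhinovirus 15 was run in human skin fibroblasts at 33 °C with a 7-day read. Monolayers got serial 10-fold virus dilutions and adsorbed 1 h at 37 °C, then serial 2-fold compound dilutions (DMSO stock in maintenance medium). CPE was read by light microscopy. RF = control titer (TCD50/mL) / titer at maximal nontoxic dose.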

[8] = Cytotoxic dose at which 50% growth of normal cells is inhibited; type: cell-based; details: chlorocebus sabaeus, Vero cells; read-out: CyD50
Outline: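 Cell-growth cytotoxicity in Vero cells or human skin fibroblasts. Serial 2-fold dilutions in M-199 with 6% newborn calf serum were added in quadruplicate to 10⁶ cells and held 6 days at 37 °C. Cells were trypsinized, counted and reseeded with compound, repeated five times. Generation time was calculated per concentration. CyD50 = lowest concentration at least doubling generation time versus untreated cells.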

Enterovirus C [9] = test: The ratio of the poliovirus viral titer of the virus control (reduction factor) to the viral titer in the presence of the maximal non-toxic dose (RF MNTD); type: functional; outline: as §1

| SMILES | CyD50 (Human rhinovirus sp. [1]) | selectivity ratio [2] | ED99 (Enterovirus C [3]) | ED99 (Human rhinovirus sp. [4]) | Minimal dose (Enterovirus C [5]) | selectivity ratio [6] | Max non-toxic dose (Enterovirus C [7]) | CC50 [8] | Reduction factor (Enterovirus C [9]) |
| --- | --- | --- | --- | --- | --- | --- | --- | --- | --- |
| COc1c(-c2ccc(O)cc2)oc2cc(O)ccc2c1=O | 25 µg/mL | 1 | 1 µg/mL | 25 µg/mL | 4 µg/mL | 15 | 5 µg/mL | 15 mg/L (≈ 52.8 µM) | – |
| COc1ccc(-c2oc3cc(OC)cc(O)c3c(=O)c2OC)cc1 | – | – | – | – | – | – | >50 µg/mL | – | 1 |
| COc1ccc(-c2oc3cc(OC)c(OC)cc3c(=O)c2OC)cc1OC | – | – | – | – | 50 µg/mL | – | 50 µg/mL | – | 10000 |
| COc1c(-c2ccc(O)c(O)c2)oc2cc(O)cc(O)c2c1=O [3-O-METHYLQUERCETIN] | – | – | 0.3 µg/mL | – | 0.5 µg/mL | 16.7 | 20 µg/mL | 5 mg/L (≈ 15.8 µM) | 1000000 |
| COc1ccc(-c2oc3c(OC)c(OC)c(OC)c(OC)c3c(=O)c2OC)cc1OC [3,5,6,7,8,3',4'-HEPTAMETHOXYFLAVONE] | – | – | – | – | 25 µg/mL | – | 50 µg/mL | – | 100000 |
| COc1c(-c2ccc(Cl)cc2)oc2cc(C)ccc2c1=O | – | – | <1000 µg/mL | – | – | – | 25 µg/mL | 100 mg/L (≈ 333 µM) | 1 |
| COc1ccc(-c2oc3c(OC)c(OC)cc(O)c3c(=O)c2OC)cc1 | – | – | – | – | – | – | 7.5 µg/mL | – | – |
| COc1ccc(-c2oc3cc(O)cc(O)c3c(=O)c2OC)cc1OC | – | – | – | – | 2.5 µg/mL | – | 50 µg/mL | – | – |
| COc1c(-c2ccc(O)cc2)oc2cc(F)ccc2c1=O | – | – | 10 µg/mL | – | – | 2.5 | 10 µg/mL | 25 mg/L (≈ 87.3 µM) | 1000 |
| COc1ccc(-c2oc3cc(C)ccc3c(=O)c2OC)cc1 | – | – | – | – | – | – | 100 µg/mL | – | 1 |
| COc1c(-c2ccc(O)cc2)oc2c(C)cc(Cl)cc2c1=O | – | – | >50 µg/mL | – | – | < 1 | 25 µg/mL | 50 mg/L (≈ 158 µM) | 1 |
| COc1ccc(-c2oc3cc(O)c(OC)c(O)c3c(=O)c2OC)cc1 [SANTIN] | – | – | – | – | – | – | 100 µg/mL | – | 1 |
| COc1ccc(-c2oc3ccc(OC)cc3c(=O)c2OC)cc1 | 100 µg/mL | – | – | 50 µg/mL | – | 2 | 50 µg/mL | 100 mg/L (≈ 320 µM) | – |
| COc1ccc2c(=O)c(OC)c(-c3ccc(O)cc3)oc2c1 | >50 µg/mL | > 5 | 2.5 µg/mL | 10 µg/mL | 2.5 µg/mL | > 20 | 50 µg/mL | > 50 mg/L | – |
| COc1c(-c2ccc(O)cc2)oc2cc(Br)ccc2c1=O | – | – | >30 µg/mL | – | – | < 1 | 30 µg/mL | 30 mg/L (≈ 86.4 µM) | 10 |
| COc1ccc(-c2oc3c(OC)c(OC)c(OC)c(O)c3c(=O)c2OC)cc1OC | – | – | – | – | 50 µg/mL | – | 50 µg/mL | – | 10000 |
| Cc1ccc2c(=O)c(Cl)c(-c3ccc(O)cc3)oc2c1 | 50 µg/mL | – | – | 20 µg/mL | – | – | – | 50 mg/L (≈ 174 µM) | – |
| COc1c(-c2ccc(O)cc2)oc2ccccc2c1=O | – | – | 6 µg/mL | – | 6 µg/mL | 1.7 | 15 µg/mL | 10 mg/L (≈ 37.3 µM) | 100000 |
| COc1c(-c2ccc(O)cc2)oc2cc(I)ccc2c1=O | 20 µg/mL | – | 4 µg/mL | <1000 µg/mL | 10 µg/mL | 5 | 10 µg/mL | 20 mg/L (≈ 50.7 µM) | 10000 |
| COc1c(-c2ccc(O)c(O)c2)oc2c(OC)c(O)cc(O)c2c1=O | – | – | 1.5 µg/mL | – | 2 µg/mL | 6.6 | 20 µg/mL | 10 mg/L (≈ 28.9 µM) | 1000000 |

| SMILES | CyD50 (Human rhinovirus sp. [1]) | selectivity ratio [2] | ED99 (Enterovirus C [3]) | ED99 (Human rhinovirus sp. [4]) | Minimal dose (Enterovirus C [5]) | selectivity ratio [6] | Max non-toxic dose (Enterovirus C [7]) | CC50 [8] | Reduction factor (Enterovirus C [9]) |
| --- | --- | --- | --- | --- | --- | --- | --- | --- | --- |
| COc1cc(O)c2c(=O)c(OC)c(-c3ccc(O)c(O)c3)oc2c1 | – | – | 0.3 µg/mL | – | 0.5 µg/mL | 33.3 | 10 µg/mL | 10 mg/L (≈ 30.3 µM) | 1000000 |
| COc1c(-c2ccc(OC(C)=O)c(OC(C)=O)c2)oc2cc(OC(C)=O)cc(OC(C)=O)c2c1=O | – | – | – | – | 2 µg/mL | – | >50 µg/mL | – | 1000000 |
| COc1c(-c2ccc(O)cc2)oc2ccc(C(C)C)cc2c1=O | 10 µg/mL | 1 | 5 µg/mL | 10 µg/mL | – | 2 | 5 µg/mL | 10 mg/L (≈ 32.2 µM) | – |
| COc1ccc(-c2oc3ccc(O)cc3c(=O)c2OC)cc1 | – | – | – | – | – | – | 100 µg/mL | – | 1 |
| COc1c(O)cc2oc(-c3ccc(O)cc3)c(OC)c(=O)c2c1O [3,6-DIMETHOXY KAEMPFEROL] | – | – | 0.5 µg/mL | – | 1 µg/mL | 50 | 20 µg/mL | 25 mg/L (≈ 75.7 µM) | 100000 |
| COc1c(-c2ccc(O)cc2)oc2ccc(O)cc2c1=O | 15 µg/mL | 1.5 | 2 µg/mL | 10 µg/mL | 5 µg/mL | 1.5 | 10 µg/mL | 3 mg/L (≈ 10.6 µM) | – |
| COc1ccc(-c2oc3c(OC)c(O)cc(O)c3c(=O)c2OC)cc1 | – | – | – | – | – | – | >10 µg/mL | – | 1 |
| COc1cc(O)c2c(=O)c(OC)c(-c3ccc(O)c(OC)c3)oc2c1 [PACHYPODOL] | – | – | 2.5 µg/mL | – | 0.5 µg/mL | 10 | 20 µg/mL | 25 mg/L (≈ 72.6 µM) | 1000000 |
| Cc1ccc2c(=O)c(C)c(-c3ccc(O)cc3)oc2c1 | 100 µg/mL | – | – | 25 µg/mL | – | – | – | 100 mg/L (≈ 376 µM) | – |
| COc1c(-c2ccc(O)cc2)oc2ccc(C)cc2c1=O | 75 µg/mL | – | 5 µg/mL | <1000 µg/mL | – | 15 | 12 µg/mL | 75 mg/L (≈ 266 µM) | – |
| COc1c(-c2ccc(O)cc2)oc2cc(O)cc(O)c2c1=O [ISOKAEMPFERIDE] | – | – | 0.2 µg/mL | – | 0.25 µg/mL | 50 | 10 µg/mL | 10 mg/L (≈ 33.3 µM) | 1000000 |
| COc1ccc(-c2oc3cccc(OC)c3c(=O)c2OC)cc1 | – | – | – | – | – | – | 100 µg/mL | – | 1 |
| COc1cc(O)c2c(=O)c(OC)c(-c3ccc(OC)c(OC)c3)oc2c1 [RETUSIN] | – | – | – | – | – | – | >50 µg/mL | – | 1 |
| COc1c(-c2ccc(O)cc2)oc2c(OC)cccc2c1=O | – | – | 20 µg/mL | – | 2.5 µg/mL | 1.25 | 50 µg/mL | 25 mg/L (≈ 83.8 µM) | 1000000 |
| COc1ccc2oc(-c3ccc(O)cc3)c(OC)c(=O)c2c1 | – | – | 25 µg/mL | – | – | 8 | 50 µg/mL | 200 mg/L (≈ 670 µM) | – |
| Cc1ccc2c(=O)c(N)c(-c3ccc(O)cc3)oc2c1 | – | – | – | – | – | – | – | 10 mg/L (≈ 37.4 µM) | – |
| COc1c(-c2ccc(O)cc2)oc2cc(C(C)C)ccc2c1=O | – | – | – | – | – | – | 25 µg/mL | – | – |
| COc1c(-c2ccc(O)cc2)oc2ccc(Cl)cc2c1=O | 100 µg/mL | – | 6 µg/mL | <1000 µg/mL | 1.5 µg/mL | 16.7 | 100 µg/mL | 100 mg/L (≈ 330 µM) | – |
| COc1ccc(-c2oc3cc(O)cc(O)c3c(=O)c2OC)cc1 [ERMANIN] | – | – | 5 µg/mL | – | 5 µg/mL | 10 | 10 µg/mL | 50 mg/L (≈ 159 µM) | – |
